# Experimental data: article PMC8923172 (Antimicrobial Agents and Chemotherapy, 2022)
# Marks after values point to notes of the source that are not given here. Residues, ends and D or L forms follow the SMILES beside them.
# How the values were obtained:
# in vivo = conditions: Sprague-Dawley, rat, iv
# [1] = Coagulation in rats at the end of treatment; format: in vivo, Sprague-Dawley rats; conditions: median (IQR)
# LPS-induced ALI = conditions: single subcutaneous injection 25 mg/kg; cited from earlier work
# [2] = Serum biochemistry of cynomolgus monkeys at the end of treatment; format: in vivo; conditions: female, median (IQR)
# In short: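 GLP 10-day study in male and female cynomolgus monkeys (n = 3-5/sex/group) dosed once daily with 0 (placebo), 5, 10 or 15 mg/kg test compound by i.v. infusion over 60 ± 5 min. Hematology, serum chemistry and coagulation were taken at end of treatment and reported as median (IQR). Dose groups were compared by Kruskal-Wallis with Dunn's multiple comparison test.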
structure (smiles),measurement,setting,value
"CC[C@H](C)[C@@H]1NC(=O)[C@@H]2CSSC[C@H](NC(=O)[C@H](CCCNC(=N)N)NC(=O)[C@@H]3CSSC[C@H](NC1=O)C(=O)N[C@@H]([C@@H](C)O)C(=O)N[C@@H](CCCNC(=N)N)C(=O)NCC(=O)N[C@@H](Cc1ccccc1)C(=O)N3)C(=O)N[C@@H](CC(C)C)C(=O)N[C@H]1CSSC[C@H](NC(=O)[C@H](C(C)C)NC(=O)CNC(=O)[C@H](CCCNC(=N)N)NC(=O)[C@H](CCCNC(=N)N)NC1=O)C(=O)N[C@@H](CCCNC(=N)N)C(=O)N2 [RTD-1, Rhesus theta (θ) defensin-1] (HELM PEPTIDE1{G.F.C.R.C.L.C.R.R.G.V.C.R.C.I.C.T.R}$PEPTIDE1,PEPTIDE1,3:R3-16:R3|PEPTIDE1,PEPTIDE1,5:R3-14:R3|PEPTIDE1,PEPTIDE1,7:R3-12:R3|PEPTIDE1,PEPTIDE1,1:R1-18:R2$$$V2.0)",Vd,"in vivo; both, 20 mg/kg",0.756 L/kg
same,level at 600 h,"in vivo; female, 10 mg/kg",12.5 ng/mL
same,APTT,"[1]; female, 5 mg/kg",10.60 (0.70) s
same,Fibrinogen,"[1]; female, 5 mg/kg",223.00 (80.00) mg/dL
same,PT,"[1]; female, 5 mg/kg",16.30 (1.40) s
same,APTT,"[1]; female, 10 mg/kg",10.85 (2.43) s
same,Fibrinogen,"[1]; female, 10 mg/kg",283.00 (36.50) mg/dL
same,PT,"[1]; female, 10 mg/kg",17.05 (0.60) s
same,APTT,"[1]; female, 20 mg/kg, day 2","29.20 (20.65)^b^,^c^,^d s"
same,Fibrinogen,"[1]; female, 20 mg/kg, day 2",83.00 (151.75)^d mg/dL
same,PT,"[1]; female, 20 mg/kg, day 2","23.45 (9.75)^b^,^c s"
same,APTT,"[1]; male, 5 mg/kg",14.80 (0.98) s
same,Fibrinogen,"[1]; male, 5 mg/kg",262.50 (9.00) mg/dL
same,PT,"[1]; male, 5 mg/kg",15.95 (0.50) s
same,APTT,"[1]; male, 10 mg/kg",14.60 (1.05) s
same,Fibrinogen,"[1]; male, 10 mg/kg",261.00 (54.75) mg/dL
same,PT,"[1]; male, 10 mg/kg",17.50 (1.40) s
same,APTT,"[1]; male, 20 mg/kg, day 2","18.50 (3.13)^b^,^c^,^d s"
same,Fibrinogen,"[1]; male, 20 mg/kg, day 2","98.00 (18.50)^b^,^c^,^d mg/dL"
same,PT,"[1]; male, 20 mg/kg, day 2","21.25 (1.40)^b^,^c s"
same,mean AUC0-∞,LPS-induced ALI,"~9,001 ng · h/mL"
same,A/G,[2]; 5 mg/kg/day,1.7 (0.2)
same,ALP,[2]; 5 mg/kg/day,576.0 (132.0) U/L
same,ALT,[2]; 5 mg/kg/day,112.0 (50.0) U/L
same,AST,[2]; 5 mg/kg/day,69.0 (22.0) U/L
same,Albumin,[2]; 5 mg/kg/day,4.5 (0.5) g/dL
same,CK,[2]; 5 mg/kg/day,301.0 (38.0) U/L
same,Calcium,[2]; 5 mg/kg/day,10.0 (0.4) mg/dL
same,Chloride,[2]; 5 mg/kg/day,107.0 (1.5) mmol/L
same,Cholesterol,[2]; 5 mg/kg/day,104.0 (17.5) mg/dL
same,Creatinine,[2]; 5 mg/kg/day,0.5 (0.1) mg/dL
same,GGT,[2]; 5 mg/kg/day,92.0 (14.0) U/L
same,Globulin,[2]; 5 mg/kg/day,2.7 (0.4) g/dL
same,Glucose,[2]; 5 mg/kg/day,60.0 (7.5) mg/dL
same,Phos,[2]; 5 mg/kg/day,5.7 (0.2) mg/dL
same,Potassium,[2]; 5 mg/kg/day,4.9 (0.6) mmol/L
same,Sodium,[2]; 5 mg/kg/day,146.0 (0.0) mmol/L
same,T-Bil,[2]; 5 mg/kg/day,0.2 (0.0) mg/dL
same,TP,[2]; 5 mg/kg/day,7.6 (0.7) g/dL
same,Triglycerides,[2]; 5 mg/kg/day,49.0 (8.5) mg/dL
same,Urea N,[2]; 5 mg/kg/day,15.0 (4.0) mg/dL
same,A/G,[2]; 10 mg/kg/day,1.6 (0.2)
same,ALP,[2]; 10 mg/kg/day,915.0 (64.0) U/L
same,ALT,[2]; 10 mg/kg/day,126.0 (87.5) U/L
same,AST,[2]; 10 mg/kg/day,104.0 (16.0) U/L
same,Albumin,[2]; 10 mg/kg/day,4.3 (0.1) g/dL
same,CK,[2]; 10 mg/kg/day,"1,102.0 (1,584.0) U/L"
same,Calcium,[2]; 10 mg/kg/day,10.0 (0.1) mg/dL
same,Chloride,[2]; 10 mg/kg/day,109.0 (2.0) mmol/L
same,Cholesterol,[2]; 10 mg/kg/day,91.0 (10.5) mg/dL
same,Creatinine,[2]; 10 mg/kg/day,0.6 (0.1) mg/dL
same,GGT,[2]; 10 mg/kg/day,88.0 (7.0) U/L
same,Globulin,[2]; 10 mg/kg/day,2.7 (0.4) g/dL
same,Glucose,[2]; 10 mg/kg/day,59.0 (6.5) mg/dL
same,Phos,[2]; 10 mg/kg/day,5.3 (0.6) mg/dL
same,Potassium,[2]; 10 mg/kg/day,5.1 (0.9) mmol/L
same,Sodium,[2]; 10 mg/kg/day,146.0 (3.0) mmol/L
same,T-Bil,[2]; 10 mg/kg/day,0.2 (0.1) mg/dL
same,TP,[2]; 10 mg/kg/day,7.0 (0.3) g/dL
same,Triglycerides,[2]; 10 mg/kg/day,49.0 (1.5) mg/dL
same,Urea N,[2]; 10 mg/kg/day,16.0 (4.5) mg/dL
same,A/G,[2]; 15 mg/kg/day,1.5 (0.0)
same,ALP,[2]; 15 mg/kg/day,943.0 (411.0) U/L
same,ALT,[2]; 15 mg/kg/day,92.0 (36.0) U/L
same,AST,[2]; 15 mg/kg/day,95.0 (45.0) U/L
same,Albumin,[2]; 15 mg/kg/day,4.3 (0.6) g/dL
same,CK,[2]; 15 mg/kg/day,891.0 (603.0) U/L
same,Calcium,[2]; 15 mg/kg/day,10.2 (0.4) mg/dL
same,Chloride,[2]; 15 mg/kg/day,111.0 (1.0) mmol/L
same,Cholesterol,[2]; 15 mg/kg/day,94.0 (13.0) mg/dL
